{
  "source": "paper PMC12376068",
  "about": "(Protein Science : A Publication of the Protein Society, 2025)",
  "key": {"[1]": {"test": "Peptide solubility and aggregation", "format": "physicochemical", "settings": "all conditions tested for CD spectroscopy", "in_short": "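Lyophilized peptide was reconstituted in phosphate buffer (15 mM pH 6.5 or 50 mM pH 4.5) containing 10–20% MeOH or TFE. Samples were vortexed and sonicated 5 min. Concentration was set by absorbance at 280 nm, using 5500 M−1 cm−1 per Trp and 1490 M−1 cm−1 per Tyr. Absorbance had to stay constant over 20 min to exclude aggregation.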"}, "[2]": {"biological_target": "mouse PD-L1 (mPD-L1) on CHO cells (Mus musculus, UniProt Q9EP73)", "sequence (Q9EP73 19-290)": "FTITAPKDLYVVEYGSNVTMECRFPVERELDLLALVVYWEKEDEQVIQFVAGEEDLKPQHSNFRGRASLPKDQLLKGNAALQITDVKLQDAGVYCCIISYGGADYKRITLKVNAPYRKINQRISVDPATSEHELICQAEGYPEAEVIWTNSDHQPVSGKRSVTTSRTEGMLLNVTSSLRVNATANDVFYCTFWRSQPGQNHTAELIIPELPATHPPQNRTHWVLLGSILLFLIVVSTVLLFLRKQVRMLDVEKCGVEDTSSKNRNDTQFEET", "test": "Flow cytometry binding to CHO cells expressing mouse PD-L1", "format": "cell-based", "settings": "highest concentration tested, 1200 nM (Figure S15E)"}, "hPD-L1": {"biological_target": "hPD-L1 (Homo sapiens, UniProt Q9NZQ7)", "sequence (Q9NZQ7 19-238 limits assumed)": "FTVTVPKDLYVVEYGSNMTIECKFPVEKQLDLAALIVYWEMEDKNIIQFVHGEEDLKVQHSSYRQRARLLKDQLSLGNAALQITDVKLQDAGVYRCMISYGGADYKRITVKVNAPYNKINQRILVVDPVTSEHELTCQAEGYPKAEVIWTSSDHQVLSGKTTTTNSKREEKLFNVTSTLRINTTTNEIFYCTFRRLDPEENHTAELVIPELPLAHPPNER", "test": "Biolayer interferometry", "format": "binding", "in_short": "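Extracellular-domain hPD-L1 was expressed in HEK293F cells, Ni-NTA purified and BirA-biotinylated. At 1 μg mL−1 it was loaded onto streptavidin biosensors to 1.4 nm, with PD-L1-free sensors as reference. Association ran 180 s and dissociation 900 s in assay buffer. Sensorgrams were normalized to no-peptide and globally fit to a 1:1 Langmuir model. Duplicates; means and fitting errors reported.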"}, "[3]": {"biological_target": "T1, human PD-L2 (hPD-L2) on CHO cells (Homo sapiens, UniProt Q9BQ51)", "T1 sequence (Q9BQ51 20-273)": "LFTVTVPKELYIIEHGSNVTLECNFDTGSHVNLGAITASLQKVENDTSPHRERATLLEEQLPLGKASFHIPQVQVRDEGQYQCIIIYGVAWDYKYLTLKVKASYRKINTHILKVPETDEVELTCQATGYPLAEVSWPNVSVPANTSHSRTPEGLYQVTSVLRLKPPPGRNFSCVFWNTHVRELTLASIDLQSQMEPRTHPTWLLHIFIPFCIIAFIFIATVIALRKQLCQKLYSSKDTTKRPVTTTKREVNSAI", "test": "Flow cytometry binding to CHO cells expressing human PD-L2", "format": "cell-based", "settings": "highest concentration tested, 1200 nM (Figure S15E)", "in_short": "(§1)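 CHO cells stably transfected with hPD-L2, or MDA-MB-468 cells, were grown in DMEM with 10% heat-inactivated FBS. They were lifted with trypsin-EDTA and resuspended in serum-free medium at 200,000 cells per well. Cells were incubated 1 h at 4°C in the dark with a dilution series of fluorescein-conjugated test peptide in cold 1:1 PBS:SF medium. After three cold-PBS washes, live single-cell fluorescence was read by flow cytometry (488 nm excitation).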"}, "[4]": {"biological_target": "hPD-L1 on the surface of CHO cells (Homo sapiens, UniProt Q9NZQ7)", "sequence (Q9NZQ7 19-290)": "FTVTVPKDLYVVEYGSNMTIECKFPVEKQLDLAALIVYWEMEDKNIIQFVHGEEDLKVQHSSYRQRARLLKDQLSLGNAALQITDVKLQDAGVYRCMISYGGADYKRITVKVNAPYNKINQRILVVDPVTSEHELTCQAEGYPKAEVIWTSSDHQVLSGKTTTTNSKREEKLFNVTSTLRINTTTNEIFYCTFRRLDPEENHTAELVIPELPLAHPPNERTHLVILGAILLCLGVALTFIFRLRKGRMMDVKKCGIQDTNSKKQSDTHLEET", "test": "Flow cytometry binding to CHO hPD-L1 cells", "format": "cell-based", "settings": "flow cytometry (Figure S15D)"}, "[5]": {"test": "Far-UV CD thermal denaturation", "format": "physicochemical", "settings": "pH 6.5, 0-90°C", "in_short": "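Peptide was prepared in PB/MeOH 80:20 (15 mM PB pH 6.5 or 50 mM pH 4.5) at 17–70 μM, set by UV absorbance, in a 0.1 cm quartz cuvette. Far-UV spectra were taken at 190–270 nm, averaged over eight scans, with solvent blank subtracted. The ramp ran 0–90°C at 45°C per hour under nitrogen. Melts used molar ellipticity at 220 or 222 nm; first-derivative maxima gave transitions.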"}, "[6]": {"settings": "cited from earlier work"}, "PD-1/hPD-L1 interaction": {"biological_target": "PD-1/hPD-L1 interaction (Homo sapiens, UniProt Q9NZQ7)", "sequence (Q9NZQ7 19-290)": "as above", "test": "PD-L1 T-cell reactivation assay", "format": "cell-based", "settings": "5 μM peptide, 6 h at 37 °C, Bio-Glo luminescence, RLU relative to vehicle"}, "MDA-MB-468 cells": {"test_system": "MDA-MB-468 cells", "test": "Flow cytometry binding to hPD-L1-negative MDA-MB-468 cells", "format": "cell-based, human", "settings": "SPAM2-fluorescein dilution series", "in_short": "as §1"}, "[7]": {"biological_target": "human PD‐L1 stably expressed on CHO cells (human, UniProt Q9NZQ7 19-290)", "sequence (Q9NZQ7 19-290)": "as above", "test": "flow cytometry on cells"}},
  "note": "Bridge positions count the residues as written; N and C are the ends. Square brackets hold non-standard residues; d marks the D form. Ends that are not written are not given here. I, II: the chains in the order shown. propargylglycine(fluorescein) = propargylglycine labeled with fluorescein azide by click chemistry; PEG10 = NCCOCCOCCOCCOCCOCCOCCOCCOCCOCCOCCC(=O)O",
  "data": [
    {"molecule": "I: MYSSTDHILNKFLILHYALNPT[PEG10]K-NH2 / II: MYSSTDHILNKFLILHYALNPT[PEG10] (amide I:24-II:C) [SPAM4]", "values": [
      {"measurement": "solubility", "setting": "[1]", "value": "low solubility"},
      {"measurement": "binding to CHO-mPD-L1 cells", "setting": "[2]", "value": "no binding"},
      {"measurement": "koff", "setting": "hPD-L1", "value": "0.000219 ± 4e-06", "unit": "s⁻¹"},
      {"measurement": "kon", "setting": "hPD-L1", "value": "2.23e+06 ± 110000", "unit": "M⁻¹ s⁻¹"},
      {"measurement": "binding to CHO-hPD-L2 cells", "setting": "[3]", "value": "no binding"}
    ]},
    {"molecule": "MALPIFSNTYLSHTDLKNYHILGSSSSGS [SPAM3 scrambled]", "values": [
      {"measurement": "binding of sequence-scrambled peptides to CHO-hPD-L1 cells", "setting": "[4]", "value": "no significant binding"}
    ]},
    {"molecule": "MPIFLDHILNKFWILHYA-NH2 [SPAM]", "values": [
      {"measurement": "koff", "setting": "hPD-L1", "value": "0.049 ± 0.0009", "unit": "s⁻¹"},
      {"measurement": "kon", "setting": "hPD-L1", "value": "1.41e+06 ± 30000", "unit": "M⁻¹ s⁻¹"},
      {"measurement": "Kd", "setting": "hPD-L1; K D by BLI, BLI, mean of duplicate", "value": "38 ± 1", "unit": "nM"},
      {"measurement": "temperature above which irreversible aggregation occurs in thermal denaturation", "setting": "[5]", "value": "above 50 °C"},
      {"measurement": "serum stability (ex vivo)", "setting": "[6]; ref Kamalinia et al., 2020", "value": "acceptable serum stability"}
    ]},
    {"molecule": "MSLANYNWSHPSRKDNIHWSLFGSSSSGS [SPAM2 scrambled]", "values": [
      {"measurement": "binding of sequence-scrambled peptides to CHO-hPD-L1 cells", "setting": "[4]", "value": "no significant binding"}
    ]},
    {"molecule": "MWSRSDHNLNKFWILHYSANPS-NH2 [SPAM2]", "values": [
      {"measurement": "koff", "setting": "hPD-L1", "value": "0.00264 ± 2e-05", "unit": "s⁻¹"},
      {"measurement": "kon", "setting": "hPD-L1", "value": "8.78e+06 ± 210000", "unit": "M⁻¹ s⁻¹"},
      {"measurement": "signal restored in T-cell reactivation assay", "setting": "PD-1/hPD-L1 interaction", "value": "more than 50%"}
    ]},
    {"molecule": "MYSSTDHILNKFLILHYALNPT-NH2 [SPAM3]", "values": [
      {"measurement": "koff", "setting": "hPD-L1", "value": "0.00146 ± 1e-05", "unit": "s⁻¹"},
      {"measurement": "kon", "setting": "hPD-L1", "value": "5.78e+06 ± 80000", "unit": "M⁻¹ s⁻¹"}
    ]},
    {"molecule": "SGQYASYHCWCWRDPGRSGGSK [TPP-1, reference compound]", "values": [
      {"measurement": "serum stability", "setting": "[6]; ref Hu et al., 2019", "value": "poor serum stability"}
    ]},
    {"molecule": "SPAM2‐fluorescein: SPAM2 with C-terminal propargylglycine labeled with fluorescein azide by click chemistry (MWSRSDHNLNKFWILHYSANPS-{propargylglycine(fluorescein)}; also: fluorescein azide attached by click chemistry)", "values": [
      {"measurement": "labeling of hPD-L1-negative cells", "setting": "MDA-MB-468 cells", "value": "no concentration‐dependent labeling"}
    ]},
    {"molecule": "MWSRSDHNLNKFWILHYSANPS (also: fluorescein (position not given here))", "note": "[SPAM2‐fluorescein]", "values": [
      {"measurement": "Kd", "setting": "[7]", "value": 15.3, "unit": "nM"}
    ]},
    {"molecule": "MYSSTDHILNKFLILHYALNPT (also: fluorescein (position not given here))", "note": "[fluorescein‐labeled SPAM3]", "values": [
      {"measurement": "Kd", "setting": "[7]", "value": 5.15, "unit": "nM"}
    ]}
  ]
}
